Measurements of several laboratories.
Lines come from different studies, so protocols differ.
Organism: Trypanosoma cruzi
Read-out: parasite growth

The IC50 of `FC(F)(F)c1ccccc1-c1nc(N2CCC(c3ccccn3)C2)c2ccccc2n1` (stereo not shown) is reported as 7.43 µM (imaging; U2OS; intracellular, amastigote).
The IC50 of `O=C(N[C@@H](Cc1ccccc1)C(=O)c1c[nH]nn1)[C@H](Cc1ccccc1)NC(=O)N1CCOCC1` is reported as > 64 µM (TULAHUEN; intracellular, amastigote).
For `Cc1cc(NC(=O)Nc2ccc3c(c2)OC(F)(F)O3)cc(C(F)(F)F)n1`, the IC50 was 1.1 µM (TULAHUEN; intracellular, amastigote).
For `O=C(N[C@@H](Cc1ccccc1)C(=O)c1ncc(-c2ccccc2)s1)[C@H](Cc1ccccc1)NC(=O)N1CCOCC1`, the IC50 was 19.8 µM (TULAHUEN; intracellular, amastigote).
The IC50 of `O=C(Cn1ccnc1[N+](=O)[O-])NCc1ccccc1` is reported as 3.84 µM (L929, TULAHUEN; 7 days, intracellular, amastigote).
For `O=C(N[C@@H](Cc1ccccc1)C(=O)c1cc(-c2ccccc2)on1)[C@H](Cc1ccccc1)NC(=O)N1CCOCC1` (single isomer, unassigned), the IC50 was > 64 µM (TULAHUEN; intracellular, amastigote).
With `Cn1ccnc1-c1nc(N2CCCCC2)c2ccccc2n1` the IC50 was 3.89 µM (imaging; U2OS; intracellular, amastigote).
`O=C(Cn1ccnc1[N+](=O)[O-])NCc1ccccc1` gave an IC50 of 1.12 µM (NIH3T3, TULAHUEN; 96 h, intracellular, amastigote).
`O=C(Cn1ccnc1[N+](=O)[O-])NCc1ccccc1` has an IC50 of 1.2 µM (TULAHUEN; intracellular, amastigote).
For `O=C(Cn1ccnc1[N+](=O)[O-])NCc1ccccc1`, the IC50 was 23 µM (epimastigote).
The IC50 of `Fc1ccccc1-c1nc(N2CCC(c3ccccn3)C2)c2ccccc2n1` (stereo not shown) is reported as 5.37 µM (imaging; U2OS; intracellular, amastigote).
With `C[Si](C)(C)c1cc(C(=O)[C@H](Cc2ccccc2)NC(=O)[C@H](Cc2ccccc2)NC(=O)N2CCOCC2)no1` (mixture of isomers) the IC50 was > 64 µM (TULAHUEN; intracellular, amastigote).
`C=C1CC[C@@H](O)[C@]2(C)CC[C@H]3C(=C)C(=O)O[C@@H]3[C@@H]12` gave an IC50 of > 50 µM (72 h, epimastigote).
`O=C(N[C@@H](Cc1ccccc1)C(=O)c1noc(-c2ccccc2)n1)[C@H](Cc1ccccc1)NC(=O)N1CCOCC1` gave an IC50 of 27.7 µM (TULAHUEN; intracellular, amastigote).
The IC50 of `c1ccc(C2CCN(c3nc(-c4cnn5c4CCCC5)nc4ccccc34)C2)nc1` (stereo not shown) is reported as 4.31 µM (imaging; U2OS; intracellular, amastigote).
`CCCCCCCCCCCCCC#CC(=O)O` has an IC50 of 20.2 µg/mL (rat Myoblast, TULAHUEN; intracellular, amastigote).
